# Measured values pooled from the literature.
# Lines come from different studies, so protocols differ.
# Target: Inhibitor of nuclear factor kappa-B kinase subunit epsilon (IKBKE, Homo sapiens, UniProt Q14164)
# Sequence (Q14164 1-716, as in one of the studies): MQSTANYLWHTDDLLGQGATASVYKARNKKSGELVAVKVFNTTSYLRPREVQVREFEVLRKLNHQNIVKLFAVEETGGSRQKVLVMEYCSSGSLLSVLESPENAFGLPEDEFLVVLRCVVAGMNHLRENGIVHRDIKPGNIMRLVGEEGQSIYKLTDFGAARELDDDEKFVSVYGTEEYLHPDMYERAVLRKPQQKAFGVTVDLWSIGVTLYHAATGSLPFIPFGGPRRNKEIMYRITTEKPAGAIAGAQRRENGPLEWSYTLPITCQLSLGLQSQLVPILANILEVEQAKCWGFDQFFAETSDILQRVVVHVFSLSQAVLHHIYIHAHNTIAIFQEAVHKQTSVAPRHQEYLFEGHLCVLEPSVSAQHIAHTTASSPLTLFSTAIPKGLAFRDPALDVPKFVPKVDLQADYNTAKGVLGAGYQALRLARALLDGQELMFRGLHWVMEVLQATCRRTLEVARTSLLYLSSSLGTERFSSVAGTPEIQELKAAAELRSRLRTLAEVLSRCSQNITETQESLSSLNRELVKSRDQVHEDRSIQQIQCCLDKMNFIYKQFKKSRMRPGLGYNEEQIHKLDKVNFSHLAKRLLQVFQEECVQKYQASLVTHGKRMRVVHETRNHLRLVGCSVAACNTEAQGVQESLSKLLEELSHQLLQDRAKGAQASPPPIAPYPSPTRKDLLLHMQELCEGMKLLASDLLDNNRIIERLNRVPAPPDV
SMILES,observed,technique,tested at,remaining binding
COc1cnc(Nc2cccc(S(N)(=O)=O)c2)nc1N1CCN(c2ccccc2)C(=O)C1,binding,competition with immobilised ligand,1 µM,50%
N[C@@H]1CCN(c2nccc(-c3cnn4ncccc34)n2)C1,binding,,1 µM,100%
CC1=C(C#N)[C@@H](c2ccc3[nH]nc(C)c3c2)C(C#N)=C(c2ccc(Cl)cc2)N1,cell-free assay,competition with immobilised ligand,1 µM,100%
O=C(Nc1c[nH]nc1C(=O)NC1CCNCC1)c1cc(F)cc(F)c1,binding,competition with immobilised ligand,1 µM,100%
O=C(NCCCN1CCOCC1)c1ccc(Nc2nccc(-c3cc4ccccc4s3)n2)cc1,binding,competition with immobilised ligand,1 µM,96%
Cc1cc(C)c(-n2ccn3nc(-c4cccnc4)cc23)cc1NC(=O)c1cc(C#N)cc(S(F)(F)(F)(F)F)c1,cell-free assay,competition with immobilised ligand,0.1 µM,59.9%
O=C(c1ccc(Nc2ncc(Cl)c(-c3cc4ccccc4s3)n2)cc1)N1CCC(N2CCCC2)CC1,binding,competition with immobilised ligand,1 µM,21%
CNC(=O)[C@@H]1CC[C@@H](n2c(-c3ccc4cnccc4c3)nc3ccc(C(=O)NCc4cccc(C(N)=O)c4)cc32)C1,binding,competition with immobilised ligand,1 µM,98%
CCc1ccccc1C(=O)Nc1n[nH]c2c(C)c(F)c(C3C(C#N)=C(C)N(C)C(C)=C3C#N)cc12,cell-free assay,competition with immobilised ligand,1 µM,68%
C[C@H]1CCN(c2nccc(-c3cnn4ncccc34)n2)C1,binding,,1 µM,79%
COc1ncc2cc3ccccc3nc2c1C#N,cell-free assay,competition with immobilised ligand,5 µM,97%
CC1CCCN1c1nccc(-c2cnn3ncccc23)n1 (stereo not drawn),binding,,1 µM,100%
Nc1ncc2c(n1)-c1c([nH]c3ccc(C#CC4CC4)cc13)CCCC2,binding,competition with immobilised ligand,1 µM,83%
CN(C)CC#Cc1ccc(OCCCc2sc(N3CCc4cccc(C(=O)Nc5nc6ccccc6s5)c4C3)nc2C(=O)O)c(F)c1,cell-free assay,competition with immobilised ligand,1 µM,100%
O=C(c1ccc(Nc2nccc(-c3cc4ccccc4s3)n2)cc1)N1CCC(N2CCCC2)CC1,binding,competition with immobilised ligand,1 µM,31%
F[C@@H]1CCN(c2nccc(-c3cnn4ncccc34)n2)C1,binding,,1 µM,100%
C=CC(=O)N1CCC(C(=O)NCC(=O)N2CCN(c3nc(-c4cnc(N)nc4C(F)F)nc(N4CCOCC4)n3)CC2)CC1,binding,competition with immobilised ligand,1 µM,71%
Nc1cnc(N2CCc3cc(S(=O)(=O)Nc4c(F)cc(Cl)cc4F)cc(N4CCCC4=O)c32)nc1,cell-free assay,competition with immobilised ligand,1 µM,95%
CN(C)c1nccc(-c2cnn3ncccc23)n1,binding,,1 µM,89%
CCCOc1ccc([C@@H]2[C@@H](C(=O)O)[C@H](c3ccc4c(c3)OCO4)CN2CC(=O)Nc2c(CC)cccc2CC)cc1,cell-free assay,competition with immobilised ligand,1 µM,85%
CN(C)c1nccc(-c2cnc3ncccn23)n1,binding,,1 µM,100%
